Source: BindingDB's records for doi:10.1016/j.bmcl.2009.08.072 (Glaxosmithkline, 2010)

Tests used:
[1] = biological target: T1, Presenilin-1 (Homo sapiens, UniProt P49768); assay: Inhibition of gamma-secretase in human SHSY5Y cells expressing human recombinant APP assessed as amyloid beta40 formation by ELISA
In short: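 SH-SY5Y cells overexpressing human APP Swedish variant exposed to compound for 48 h; Aβ40 (and Aβ42) in the cell medium quantified by ELISA, either Meso Scale Discovery or AlphaLISA format. Compounds also cross-screened for inhibition of Notch processing.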

[2] = biological target: T1, Presenilin-1; assay: Inhibition of gamma-secretase in human SHSY5Y cells expressing human recombinant APP assessed as amyloid beta42 formation by ELISA
In short: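 SH-SY5Y cells overexpressing human APP Swedish variant were incubated with compound for 48 h. Secreted Aβ42 and Aβ40 were measured by immunoassay (MSD electrochemiluminescence or AlphaLISA).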

Structure (SMILES): CC(C)[C@H](O)C(=O)N[C@@H](C)C(=O)NC1C(=O)N(C)CCc2ccccc21 (stereo partly drawn) [(2S)-2-hydroxy-3-methyl-N-[(1S)-1-{[(1S)-3-methyl-2-oxo-2,3,4,5-tetrahydro-1H-3-benzazepin-1-yl]carbamoyl}ethyl]butanamide]
- IC50 [1]: 40 nM
- IC50 [2]: 40 nM
